Activity calls are given as the source filed them.
How the values were obtained:
Trypanosoma cruzi [1] = assay: Antitrypanosomal activity against Trypanosoma cruzi Sylvio X-10 amastigotes infected in African green monkey Vero cells assessed as eradication of amastigotes after 5 days by Giemsa staining-based assay; format: functional, organism-based; conditions: Sylvio X-10, Vero, 120 h
Procedure, shortened: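 VERO cells in RPMI 1640 with 10% hiFCS were allowed to adhere for 24 h at 37 °C in 5% CO₂, then infected with tissue-derived trypomastigotes at 10:1. Free parasites were washed off after 24 h, and cultures were treated at five compound doses (text gives 72 h / 5 days). Cultures were methanol-fixed and Giemsa-stained, and infected cells were counted among 300. Quadruplicates were run in three independent experiments. IC50/IC90 were obtained by sigmoidal regression.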

Trypanosoma cruzi [2] = assay: Antitrypanosomal activity against Trypanosoma cruzi CL Brener infected in BALB/c mouse assessed as peak of maximum parasitemia at 107 umol/kg/day, po for 14 days administered in saline and tween 80 measured up to 60 days relative to control; format: functional
Procedure, shortened: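 Male BALB/c mice (30 days old, 25–30 g, SPF) were infected i.p. with 10³ blood trypomastigotes, n = 8/group. Daily oral gavage in saline/Tween 80 (4:1) ran for 14 days from day 6 post-infection; controls received vehicle only. Parasitemia was counted weekly in tail-vein blood by hemocytometer for 60 days, and survival was recorded.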

[3] = Stability of the compound in aqueous solution assessed as compound remaining at 1 mM at pH 6 after 1 hr by TLC analysis; format: physicochemical; conditions: aqueous solution, pH 6; read-out: Stability
Procedure, shortened: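 DMSO stocks diluted to final 1 mM in KCl·HCl pH 1.0, citrate pH 6.0, Tris·HCl pH 7.4 or borax·HCl pH 9.0 buffer. Incubated 1 h at 37 °C, then ethyl acetate extracts checked by TLC for decomposition products.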

Trypanosoma cruzi [4] = assay: Antitrypanosomal activity against Trypanosoma cruzi CL Brener infected in BALB/c mouse assessed as peak of maximum parasitemia at 107 umol/kg/day, po for 14 days administered in cholesterol/surfactant/phosphate buffer measured up to 60 days relative to control; format: functional
Procedure, shortened: (§1)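 Male BALB/c mice (30 days old, 25–30 g, SPF) were infected i.p. with 10³ blood trypomastigotes, n = 7/group. Daily oral gavage in a microemulsion (cholesterol oil phase, phosphatidylcholine/sodium oleate/polyoxyl-40 hydrogenated castor oil surfactant, phosphate buffer pH 7.4) ran for 14 days from day 6; vehicle controls were included. Parasitemia was read weekly in tail-vein blood by hemocytometer for 60 days, with survival recorded.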

Trypanosoma cruzi [5] = assay: Antitrypanosomal activity against Trypanosoma cruzi CL Brener infected in BALB/c mouse assessed as mouse survival at 214 umol/kg/day, po for 14 days administered in cholesterol/surfactant/phosphate buffer measured up to 60 days relative to control; format: functional
Procedure, shortened: (§2)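 Infected male BALB/c mice (30 days old, 25–30 g) were gavaged daily from day 6 postinfection for 14 days. Vehicle was a microemulsion of 10% cholesterol, 10% surfactant (soya phosphatidylcholine/sodium oleate/polyoxyl-40 hydrogenated castor oil) and 80% phosphate buffer pH 7.4. n = 7/group, with vehicle controls. Tail-vein parasitemia was taken weekly for 60 days and mortality recorded.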

Trypanosoma cruzi [6] = assay: Antitrypanosomal activity against Trypanosoma cruzi CL Brener infected in BALB/c mouse assessed as decrease in plasmodial antibodies at 214 umol/kg/day, po for 14 days administered in cholesterol/surfactant/phosphate buffer measured on day 60 by ELISA; format: functional, organism-based; conditions: in the assay text read “anti-Trypanosoma cruzi antibodies” for “plasmodial antibodies”
Procedure, shortened: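 Infected male BALB/c mice (n = 7/group) were dosed orally for 14 days from day 6 post-infection in cholesterol/surfactant/phosphate buffer pH 7.4 microemulsion; the control group received vehicle. Anti-T. cruzi antibodies were measured by ELISA (each serum tested twice) at days 30 and 60 post-infection and compared with untreated animals and a healthy-animal cutoff.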

Trypanosoma cruzi [7] = assay: Antitrypanosomal activity against Trypanosoma cruzi CL Brener infected in BALB/c mouse assessed as peak of maximum parasitemia at 214 umol/kg/day, po for 14 days administered in cholesterol/surfactant/phosphate buffer measured up to 60 days relative to control; format: functional; procedure, shortened: as §1
Salmonella typhimurium [8] = assay: Mutagenic activity in Salmonella typhimurium TA98 at 5 to 400 ug/plate by Ames test; format: toxicity, organism-based; conditions: salmonella enterica subsp. enterica serovar typhimurium
Procedure, shortened: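 Ames plate-incorporation assay with S. typhimurium TA98 in Vogel-Bonner E minimal glucose agar. Toxicity toward the bacteria was checked first. DMSO solutions were run in triplicate at five consecutive third-dilutions, starting at the highest non-toxic dose. Positive controls were 4-nitro-o-phenylenediamine (20.0 μg/plate) and 2-aminofluorene (10.0 μg/plate); DMSO was the negative control. Revertants were counted manually. A compound was called mutagenic when revertants were at least twice the negative control at two or more consecutive doses.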

[9] = Selectivity index, ratio of IC50 for human RBC to IC50 for Trypanosoma cruzi Sylvio X-10 amastigotes
Procedure, shortened: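 Hemolysis: washed human erythrocytes (2% w/v in PBS) incubated 24 h at 37 °C with compound at final 50, 100 and 200 μM. Ten replicates per concentration. Hemoglobin release read at 405 nm against water lysis as 100%; amphotericin B 1.5 μM was the positive control. SI = IC50 red cells / parasite IC50 (Sylvio X-10 amastigotes or Tulahuen 2 epimastigotes).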

Trypanosoma cruzi [10] = assay: Antitrypanosomal activity against Trypanosoma cruzi Sylvio X-10 amastigotes infected in African green monkey Vero cells assessed as eradication of amastigotes at 5 uM after 5 days by optical microscopic analysis; format: functional, organism-based; conditions: in the assay text read “after 72 hrs” for “after 5 days”
Procedure, shortened: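 VERO cells infected with Sylvio X-10 parasites were treated with 5 μM compound and examined by optic microscopy after 72 h of incubation for intracellular amastigotes and trypomastigotes.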

Trypanosoma cruzi [11] = assay: Antitrypanosomal activity against Trypanosoma cruzi Tulahuen 2 epimastigotes assessed as growth inhibition after 5 days; format: functional, organism-based; conditions: Trypanosoma cruzi, Tulahuen 2, 120 h
Procedure, shortened: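 Epimastigotes were grown axenically at 28 °C in BHI-tryptose with 5% FBS and seeded from a 5–7 day culture at 1 × 10⁶ cells/mL. Drug from a DMSO stock was added (final DMSO ≤0.4%; the control contained 0.4% DMSO). Duplicates were run. A600 was read at day 5, and % inhibition was calculated relative to day-0 and control readings. IC50 = concentration that halves the absorbance ratio.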

Trypanosoma cruzi [12] = assay: Antitrypanosomal activity against Trypanosoma cruzi CL Brener infected in BALB/c mouse assessed as mouse survival at 107 umol/kg/day, po for 14 days administered in cholesterol/surfactant/phosphate buffer measured up to 60 days relative to control; format: functional; procedure, shortened: as §2
Salmonella typhimurium [13] = assay: Mutagenic activity in Salmonella typhimurium TA1537 at 3.09 to 250 ug/plate by Ames test in presence of mouse liver S9 fraction; format: toxicity, organism-based; conditions: salmonella enterica subsp. enterica serovar typhimurium
Procedure, shortened: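 Plate-incorporation Ames test on minimal glucose agar with 500 μL Aroclor-treated mouse liver S9 added. DMSO solutions were tested at five consecutive 3-fold dilutions from the highest non-toxic dose, in triplicate, with a DMSO negative control. Revertants were counted manually; a compound was scored mutagenic when revertants were at least twice the negative control for two or more consecutive doses.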

[14] = Stability of the compound in aqueous solution assessed as compound remaining at 1 mM at 37 degC after 1 hr by TLC analysis in presence of rat liver microsomal fraction; conditions: microsomes, 1000 µM
Procedure, shortened: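 Rat liver cytosolic (100 000g supernatant) and microsomal (100 000g pellet, washed and resuspended in Tris·HCl) fractions, fresh or stored at −80 °C; protein measured by BCA. Compound incubated with the fraction 1 h at 37 °C and analysed by TLC of extracts.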

SMILES: Br.C=CCn1c(-c2ccc(Cl)cc2)cs\c1=N/N=C/C=C/c1ccco1.O
- IC50 (Trypanosoma cruzi [1]): < 250 nM
- Time (Trypanosoma cruzi [2]): 26 days
- remaining at 1 h, 1000 µM [3]: > 95%
- Time (Trypanosoma cruzi [4]): 35 days
- survival at 214 µmol/kg (Trypanosoma cruzi [5]): 100%
- Activity (Trypanosoma cruzi [6]): Active
- Time (Trypanosoma cruzi [7]): 35 days
- Activity (Salmonella typhimurium [8]): Non-toxic
- Ratio IC50 [9]: > 234
- Activity (Trypanosoma cruzi [10]): Active
- IC50 (Trypanosoma cruzi [11]): 1300 nM
- survival at 107 µmol/kg (Trypanosoma cruzi [12]): 100%
- Activity (Salmonella typhimurium [13]): Non-toxic
- Stability [14]: Stable

— ChEMBL document CHEMBL3259808, “Optimization of antitrypanosomatid agents: identification of nonmutagenic drug candidates with in vivo activity” (J Med Chem, 2014)
